Data on 1 molecule can be found in ChEMBL document CHEMBL1148625, “3-(1,1-dioxo-2H-(1,2,4)-benzothiadiazin-3-yl)-4-hydroxy-2(1H)-quinolinones, potent inhibitors of hepatitis C virus RNA-dependent RNA polymerase” (J Med Chem, 2006).

Data set [1] is described as follows: Clearance in Sprague-Dawley rat at 1.3 mg/kg, iv or 3.4 mg/kg, po. In kind it is ADME, organism-based. As to conditions: in vivo; call rule not given here. The gist of the method:
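Single intravenous or oral doses given to Sprague-Dawley rats. Values are reported as means: Cmax (ng/mL), half-life (min), plasma clearance (mL/min/kg), steady-state volume of distribution (L/kg) and oral bioavailability F (%).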

The nature of data set [2]: Half life in Beagle dog at 0.8 mg/kg, iv or 4.0mg/kg, po. In kind it is ADME, organism-based, Canis lupus familiaris. More on the design: dose 0.8 mg/kg. The settings on record: in vivo. The method, boiled down:
(§1)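 Single-dose study, with separate intravenous and oral administrations at the listed mg/kg. Plasma concentrations were followed over time, and mean values were derived for Cmax, T1/2, clearance (mL/min/kg), Vdss (L/kg) and oral bioavailability (%).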

Data set [3] deals with Hepatitis C virus. The experiment in a line: Protein binding in Huh7 cells using HCV 1b replicon by a replicon cell assay in presence of HSA and alpha-acid glycoprotein. The settings on record: genotype 1b, Huh-7. In kind it is functional, organism-based, Hepacivirus hominis.
The nature of data set [4]: Oral bioavailability in Beagle dog at 0.8 mg/kg, iv or 4.0 mg/kg, po. It is filed as ADME, organism-based, Canis lupus familiaris. The settings on record: in vivo. The gist of the method: as §1
The nature of data set [5]: Half life in cynomolgus monkey at 0.8 mg/kg, iv or 4.0 mg/kg, po. As to conditions: in vivo. In kind it is ADME, organism-based, Macaca fascicularis. The method, boiled down:
as §1

Data set [6] has as its target T1, RNA-directed RNA polymerase (Hepacivirus hominis, UniProt O39930). In words: Inhibitory activity against HCV 1b NS5B RNA polymerase. On the set-up: species or system Hepatitis C virus subtype 1b. The gist of the method: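 Scintillation proximity polymerase assay with HCV NS5B (genotype 1b, J4 strain, Δ21 construct) at 50 or 10 nM. The reaction used [α-33P]GTP and GTP with 5′-biotinylated oligo(rG13)/poly(rC) in 20 mM Tris-Cl pH 7.5 containing MgCl2, KCl, DTT and 0.05% BSA. It ran 2 h at 25 °C, was stopped with an equal volume of 100 mM EDTA, then captured on streptavidin FlashPlates and counted; n = 4.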

The test system of data set [7] is Hepatitis C virus. The experiment in a line: Protein binding in Huh7 cells using HCV 1b replicon by a replicon cell assay in presence of alpha-acid glycoprotein. It is filed as functional, organism-based, Hepacivirus hominis. As to conditions: genotype 1b, Huh-7. (Replicon systems follow genome replication, usually without infectious particles.)
The target of data set [8] is T2, Nuclear receptor subfamily 1 group I member 2 (Homo sapiens, UniProt O75469).
T2 sequence (O75469 whole entry): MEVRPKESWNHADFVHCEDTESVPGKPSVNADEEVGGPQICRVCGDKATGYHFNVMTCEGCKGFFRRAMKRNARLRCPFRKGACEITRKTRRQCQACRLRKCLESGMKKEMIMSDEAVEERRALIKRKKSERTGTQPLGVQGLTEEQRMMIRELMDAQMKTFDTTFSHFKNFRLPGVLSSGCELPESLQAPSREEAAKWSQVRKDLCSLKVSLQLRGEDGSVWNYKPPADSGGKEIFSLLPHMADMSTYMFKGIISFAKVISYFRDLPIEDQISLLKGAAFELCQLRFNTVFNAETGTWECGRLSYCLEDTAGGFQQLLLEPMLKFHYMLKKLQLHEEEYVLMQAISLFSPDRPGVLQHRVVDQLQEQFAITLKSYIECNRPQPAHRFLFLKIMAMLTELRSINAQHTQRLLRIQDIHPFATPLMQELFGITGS
The experiment in a line: Effect on PXR activity.

In another data set the target is Cytochrome P450 3A4 (Homo sapiens, UniProt P08684). In words: Effect on CYP3A4 induction. It is filed as ADME.
Data set [9] deals with T1, RNA-directed RNA polymerase. The experiment in a line: Inhibitory activity against HCV 1a NS5B RNA polymerase.

A value given as a limit tells only on which side of the number the result lay.

As usually defined, the half-life is how long it takes for the measured level to halve. What is called EC50 is the midpoint of the concentration-response curve. For orientation: bioavailability means dose-corrected exposure relative to a reference, in per cent. The term IC50 denotes the concentration that gives 50% inhibition.

T1 sequence (O39930 whole entry): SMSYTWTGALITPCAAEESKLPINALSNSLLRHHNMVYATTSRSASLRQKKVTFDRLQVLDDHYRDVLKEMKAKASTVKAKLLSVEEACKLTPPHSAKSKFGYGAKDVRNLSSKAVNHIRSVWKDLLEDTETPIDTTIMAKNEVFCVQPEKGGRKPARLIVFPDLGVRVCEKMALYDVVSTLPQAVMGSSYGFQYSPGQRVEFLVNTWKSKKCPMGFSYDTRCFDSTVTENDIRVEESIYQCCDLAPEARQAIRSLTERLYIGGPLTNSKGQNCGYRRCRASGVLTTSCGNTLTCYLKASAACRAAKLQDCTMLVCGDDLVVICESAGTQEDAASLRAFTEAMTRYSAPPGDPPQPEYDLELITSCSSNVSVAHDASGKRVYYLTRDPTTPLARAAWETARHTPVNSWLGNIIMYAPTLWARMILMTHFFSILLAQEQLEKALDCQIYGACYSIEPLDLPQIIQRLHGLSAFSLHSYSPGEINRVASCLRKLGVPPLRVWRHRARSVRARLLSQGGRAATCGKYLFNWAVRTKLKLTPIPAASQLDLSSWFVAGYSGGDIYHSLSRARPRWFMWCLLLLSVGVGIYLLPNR
Cytochrome P450 3A4, sequence (P08684 whole entry): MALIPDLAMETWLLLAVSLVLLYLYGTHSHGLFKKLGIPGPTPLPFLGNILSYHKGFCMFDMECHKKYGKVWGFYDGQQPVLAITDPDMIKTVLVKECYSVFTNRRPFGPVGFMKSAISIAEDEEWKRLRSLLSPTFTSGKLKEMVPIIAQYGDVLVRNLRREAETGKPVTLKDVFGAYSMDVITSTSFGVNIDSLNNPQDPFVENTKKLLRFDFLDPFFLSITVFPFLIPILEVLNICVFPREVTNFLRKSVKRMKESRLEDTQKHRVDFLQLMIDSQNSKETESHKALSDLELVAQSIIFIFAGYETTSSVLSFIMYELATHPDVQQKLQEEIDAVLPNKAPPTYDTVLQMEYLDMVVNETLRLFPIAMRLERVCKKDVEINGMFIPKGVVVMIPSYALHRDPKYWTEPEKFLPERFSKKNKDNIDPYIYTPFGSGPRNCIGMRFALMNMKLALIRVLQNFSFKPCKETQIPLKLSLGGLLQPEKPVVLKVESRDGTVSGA

`O=c1c(C2=Nc3ccccc3S(=O)(=O)N2)c(O)c2cc(F)ccc2n1CCC1CC1` returned a clearance in data set [1] of 1.4 mL/min/kg. The half-life was 104 min in data set [2] and 96.9 min in data set [5]. The EC50 in the data set with Hepatitis C virus [3] is > 20 µM; in the data set with Hepatitis C virus [7], 180 nM; in [8], 5.3 µM. Also, the bioavailability in data set [4] was > 35%. Moreover, the IC50 worked out at 10 nM in data set [6] and 49 nM in [9]. Also, the outcome at Cytochrome P450 3A4 was Active.
